Measurements: ChEMBL document CHEMBL5236609, “Optimization of 1,2,4-Triazole-3-thiones toward Broad-Spectrum Metallo-β-lactamase Inhibitors Showing Potent Synergistic Activity on VIM- and NDM-1-Producing Clinical Isolates” (J Med Chem, 2022)

Tests used:
[1] = Inhibition of bacterial VIM-1 (unknown origin) expressed in Escherichia coli EXPRESS BL21(DE3) assessed as inhibition constant by measuring rate of substrate hydrolysis by UV-visible spectrophotometry; design: species or system Bacteria
Summary of the method: (§1)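 Reporter-substrate assay with purified MBL (1–70 nM final) in 50 mM HEPES pH 7.5 at 30 °C. […] Inhibitor 0.5–1000 μM final. Ki derived from the v0/vi vs [I] slope assuming competitive inhibition, or from a Dixon plot. Ki given when inhibition >70%, otherwise % inhibition at 100 μM. Triplicate.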

[2] = Inhibition of bacterial VIM-2 (unknown origin) expressed in Escherichia coli EXPRESS BL21(DE3) assessed as inhibition constant by measuring rate of substrate hydrolysis by UV-visible spectrophotometry; design: species or system Bacteria; summary of the method: as §1
[3] = Inhibition of bacterial VIM-4 (unknown origin) expressed in Escherichia coli EXPRESS BL21(DE3) assessed as inhibition constant by measuring rate of substrate hydrolysis by UV-visible spectrophotometry; design: species or system Bacteria; summary of the method: as §1
[4] = Inhibition of bacterial NDM-1 (unknown origin) expressed in Escherichia coli EXPRESS BL21(DE3) assessed as inhibition constant by measuring rate of substrate hydrolysis by UV-visible spectrophotometry; design: species or system Bacteria; summary of the method: as §1
Bacteria = experiment: Inhibition of bacterial IMP-1 (unknown origin) expressed in Escherichia coli EXPRESS BL21(DE3) assessed as inhibition constant by measuring rate of substrate hydrolysis at 100 uM by UV-visible spectrophotometry relative to control; summary of the method: as §1
Klebsiella pneumoniae [5] = experiment: Antimicrobial activity against blaVIM-1-producing multidrug-resistant Klebsiella pneumoniae K47-25 clinical isolate assessed as meropenem MIC at 32 ug/ml by broth microdilution method (reference value: […] ug/ml); type: functional; conditions: dose 32 µg/ml
Summary of the method: (§2)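 Inoculum was 5×10^4 CFU/well. Each inhibitor was present at a fixed 32 μg/mL, and MICs were also taken without inhibitor.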

Klebsiella pneumoniae [6] = experiment: Antimicrobial activity against blaVIM-4-producing multidrug-resistant Klebsiella pneumoniae VA-416/02 clinical isolate assessed as meropenem MIC at 32 ug/ml by broth microdilution method (reference value: […] ug/ml); type: functional; conditions: dose 32 µg/ml; summary of the method: as §2
Pseudomonas aeruginosa = experiment: Antimicrobial activity against blaVIM-2-producing multidrug-resistant Pseudomonas aeruginosa VA-182/00 clinical isolate assessed as meropenem MIC at 32 ug/ml by broth microdilution method (reference value: 128 ug/ml); type: functional; conditions: dose 32 µg/ml; summary of the method: as §2
Escherichia coli = experiment: Antimicrobial activity against blaNDM-1-producing multidrug-resistant Escherichia coli SI-004 clinical isolate assessed as meropenem MIC at 32 ug/ml by broth microdilution method (reference value: 64 ug/ml)

SMILES	Ki [1]	Ki [2]	Ki [3]	Ki [4]	inhibition (Bacteria)	MIC (Klebsiella pneumoniae [5])	MIC (Klebsiella pneumoniae [6])	MIC (Pseudomonas aeruginosa)	MIC (Escherichia coli)
O=C(O)[C@H](CCCn1c(-c2ccccc2)n[nH]c1=S)N(Cc1c[nH]cn1)Cc1cscn1	0.82 µM	0.35 µM	0.35 µM	0.03 µM	59%	0.12 µg/mL	0.06 µg/mL	16 µg/mL	4 µg/mL
O=C(O)[C@H](CCCn1c(-c2ccccc2)n[nH]c1=S)N(Cc1cnccn1)Cc1cnccn1	2.5 µM	1.2 µM	0.63 µM	17.9 µM	51%	4 µg/mL	2 µg/mL	128 µg/mL	32 µg/mL
O=C(O)[C@H](CCCn1c(-c2ccccc2)n[nH]c1=S)N(Cc1ncc[nH]1)Cc1ncc[nH]1	0.69 µM	0.9 µM	0.66 µM	0.02 µM	61%	–	–	–	–
O=C(O)[C@H](CCCn1c(-c2cccc(-c3ccccc3)c2)n[nH]c1=S)N(Cc1c[nH]cn1)Cc1c[nH]cn1	0.13 µM	0.09 µM	0.07 µM	0.013 µM	69%	0.03 µg/mL	0.03 µg/mL	8 µg/mL	0.06 µg/mL
O=C(O)[C@H](CCCn1c(-c2ccccc2)n[nH]c1=S)N(Cc1cscn1)Cc1cscn1	2.4 µM	2.5 µM	2 µM	6.5 µM	48%	1 µg/mL	1 µg/mL	128 µg/mL	32 µg/mL
O=C(O)[C@H](CCCn1c(-c2ccccc2)n[nH]c1=S)N(Cc1c[nH]cn1)Cc1cncs1	2.5 µM	1.1 µM	0.77 µM	13.1 µM	39%	1 µg/mL	2 µg/mL	128 µg/mL	32 µg/mL
O=C(O)[C@H](CCCn1c(Cc2ccccc2)n[nH]c1=S)N(Cc1c[nH]cn1)Cc1c[nH]cn1	0.12 µM	0.41 µM	0.12 µM	0.09 µM	54%	0.03 µg/mL	0.03 µg/mL	8 µg/mL	0.06 µg/mL
O=C(O)[C@H](CCCn1c(-c2ccccc2)n[nH]c1=S)N(Cc1cccnc1)Cc1c[nH]cn1	5.2 µM	1.8 µM	1.7 µM	34.8 µM	< 30%	4 µg/mL	1 µg/mL	128 µg/mL	64 µg/mL
O=C(O)[C@H](CCCn1c(C2CCCCC2)n[nH]c1=S)N(Cc1c[nH]cn1)Cc1c[nH]cn1	0.28 µM	0.11 µM	0.09 µM	0.0035 µM	48%	0.06 µg/mL	0.12 µg/mL	8 µg/mL	0.06 µg/mL
O=C(O)[C@H](CCCn1c(-c2ccccc2)n[nH]c1=S)N(Cc1c[nH]cn1)Cc1ncc[nH]1	0.45 µM	3.3 µM	0.35 µM	2.7 µM	49%	0.06 µg/mL	0.06 µg/mL	8 µg/mL	0.06 µg/mL
S=c1[nH]nc(-c2ccccc2)n1CCCCN(Cc1c[nH]cn1)Cc1c[nH]cn1	0.85 µM	1.5 µM	0.9 µM	9.2 µM	34%	4 µg/mL	1 µg/mL	128 µg/mL	32 µg/mL
O=C(O)[C@H](CCCn1c(-c2ccccc2)n[nH]c1=S)N(Cc1cnccn1)Cc1c[nH]cn1	3.3 µM	2.4 µM	1.9 µM	0.89 µM	43%	4 µg/mL	1 µg/mL	128 µg/mL	8 µg/mL
